Data from ChEMBL document CHEMBL1671838, “Discovery of MK-1220: A Macrocyclic Inhibitor of Hepatitis C Virus NS3/4A Protease with Improved Preclinical Plasma Exposure” (ACS Med Chem Lett, 2011).
pIC50, pKi: −log10 of the molar value.

Legend:
Hepatitis C virus [1] = assay: Antiviral activity against HCV1b con1 infected in human HuH7 cells assessed as inhibition of viral replication after 24 hrs in presence of 10% fetal bovine serum; assay type: functional, organism-based, Hepacivirus hominis; conditions: Con1, Huh-7, 24 h
How it was run: (§1)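 Cell-based HCV replicon assay giving IC50. Genotype 1b replicon run with 10% fetal bovine serum or with 50% normal human serum. Genotype 2a replicon run with 10% FBS.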

Hepatitis C virus [2] = assay: Antiviral activity against HCV1b con1 infected in human HuH7 cells assessed as inhibition of viral replication after 24 hrs in presence of 50% normal human serum; assay type: functional, organism-based, Hepacivirus hominis; conditions: Con1, Huh-7, 24 h; how it was run: as §1
[3] = Clearance in Sprague-Dawley rat at 2 mg/kg, iv; assay type: ADME, organism-based; set-up: dose 2 mg/kg, route intravenous; conditions: in vivo
How it was run: (§2)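 IV PK: 2 mg/kg dosed intravenously in DMSO to rat (n = 4) and dog (n = 2).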

[4] = Half life in Sprague-Dawley rat at 2 mg/kg, iv; assay type: ADME, organism-based; set-up: dose 2 mg/kg, route intravenous; conditions: in vivo; how it was run: as §2
[5] = Bioavailability in Sprague-Dawley rat at 2 mg/kg, iv and 5 mg/kg, po; assay type: ADME, organism-based; conditions: in vivo
How it was run: (§3)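 Bioavailability derived from IV dosing at 2 mg/kg in DMSO (rat n = 4, dog n = 2) and PO dosing at 5 mg/kg in 10% Tween (rat n = 3, dog n = 2).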

[6] = Cmax in Sprague-Dawley rat at 5 mg/kg, po; assay type: ADME, organism-based; set-up: dose 5 mg/kg, route oral; conditions: in vivo
How it was run: (§4)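 Oral PK study: 5 mg/kg PO in 10% Tween. Rat n = 3, dog n = 2. Plasma exposure was measured in both species, and dog liver levels were measured at 2 h and 26 h after dosing.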

[7] = AUC in Sprague-Dawley rat at 5 mg/kg, po; assay type: ADME, organism-based; set-up: dose 5 mg/kg, route oral; conditions: plasma; how it was run: as §4
[8] = Drug level in Sprague-Dawley rat liver at 5 mg/kg, po after 24 hrs; assay type: ADME, organism-based; set-up: dose 5 mg/kg, route oral; conditions: read-out: Drug uptake
How it was run: (§5)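 Single oral dose of 5 mg/kg in 10% Tween vehicle; n = 3 for rat and n = 2 for dog. Liver drug concentration was measured at 24 h in rat and at 26 h in dog.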

[9] = Clearance in Beagle dog at 2 mg/kg, iv; assay type: ADME, organism-based, Canis lupus familiaris; set-up: dose 2 mg/kg, route intravenous; conditions: in vivo; how it was run: as §2
[10] = Half life in Beagle dog at 2 mg/kg, iv; assay type: ADME, organism-based, Canis lupus familiaris; set-up: dose 2 mg/kg, route intravenous; conditions: in vivo; how it was run: as §2
[11] = Bioavailability in Beagle dog at 2 mg/kg, iv and 5 mg/kg, po; assay type: ADME, organism-based, Canis lupus familiaris; conditions: in vivo; how it was run: as §3
[12] = Cmax in Beagle dog at 5 mg/kg, po; assay type: ADME, organism-based, Canis lupus familiaris; set-up: dose 5 mg/kg, route oral; conditions: in vivo; how it was run: as §4
[13] = AUC in Beagle dog at 5 mg/kg, po; assay type: ADME, organism-based, Canis lupus familiaris; set-up: dose 5 mg/kg, route oral; conditions: plasma; how it was run: as §4
[14] = Drug level in Beagle dog liver at 5 mg/kg, po after 2 hrs; assay type: ADME, organism-based, Canis lupus familiaris; set-up: dose 5 mg/kg, route oral; conditions: read-out: Drug uptake; how it was run: as §4
[15] = Drug level in Beagle dog liver at 5 mg/kg, po after 26 hrs; assay type: ADME, organism-based, Canis lupus familiaris; set-up: dose 5 mg/kg, route oral; conditions: read-out: Drug uptake; how it was run: as §5
[16] = Cmax in rhesus monkey at 5 mg/kg, po; assay type: ADME, organism-based, Macaca mulatta; set-up: dose 5 mg/kg, route oral; conditions: in vivo
How it was run: (§6)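 Rhesus monkey oral PK: 5 mg/kg PO in 10% Tween, n = 2.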

[17] = AUC in rhesus monkey at 5 mg/kg, po; assay type: ADME, organism-based, Macaca mulatta; set-up: dose 5 mg/kg, route oral; conditions: plasma; how it was run: as §6
[18] = Selectivity ratio Ki for HCV NS3/4A protease to Ki for trypsin
[19] = Selectivity ratio Ki for HCV NS3/4A protease to Ki for chymotrypsin
[20] = Inhibition of HCV NS3/4A protease expressed Escherichia coli after 1 hr by time-resolved fluorescence assay; set-up: species or system Hepacivirus hominis
How it was run: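 Binding assay against genotype 1b HCV NS3/4A protease, read by time-resolved fluorescence; potency expressed as Ki.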

[21] = Drug level in Sprague-Dawley rat liver at 5 mg/kg, po after 4 hrs; assay type: ADME, organism-based; set-up: dose 5 mg/kg, route oral; conditions: read-out: Drug uptake
How it was run: (§7)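 Rat PK screen: 5 mg/kg given orally in PEG400, n = 2; plasma AUC calculated from a 4 h experiment, and liver concentration measured at 4 h after dosing.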

[22] = AUC in Sprague-Dawley rat plasma at 5 mg/kg, po after 4 hrs; assay type: ADME, organism-based; set-up: time < 4 hr, dose 5 mg/kg, route oral; how it was run: as §7
Hepatitis C virus [23] = assay: Antiviral activity against HCV2a infected in human HuH7 cells assessed as inhibition of viral replication after 24 hrs in presence of 10% fetal bovine serum; assay type: functional, organism-based, Hepacivirus hominis; conditions: genotype 2a, Huh-7, 24 h; how it was run: as §1
[24] = Clearance in rhesus monkey at 1 mg/kg, iv; conditions: in vivo
[25] = Half life in rhesus monkey at 1 mg/kg, iv; conditions: in vivo
[26] = Bioavailability in rhesus monkey at 1 mg/kg, iv and 5 mg/kg, po; conditions: in vivo

Work on `C=C[C@@H]1C[C@]1(NC(=O)[C@@H]1C[C@@H]2CN1C(=O)[C@H](C1CCCCC1)NC(=O)OCC(C)(C)CCCc1cc3c(nccc3cc1OC)O2)C(=O)NS(=O)(=O)C1CC1` yielded a pIC50 (Hepatitis C virus [1]) of 8.40, a pIC50 (Hepatitis C virus [2]) of 7.96 and a clearance [3] of 3.4 mL/min/kg. The half-life [4] was 5.7 h, the bioavailability [5] was 37% and the Cmax [6] was 4.4 µM. The AUC [7] was 12.1 µM·h, the concentration at 24 h [8] was 9.9 µM and the clearance [9] was 3.6 mL/min/kg. The half-life [10] was 2.5 h, the bioavailability [11] was 41% and the Cmax [12] was 4 µM. For the same compound, the AUC [13] was 12.4 µM·h, the concentration at 2 h [14] was 54 µM and the concentration at 26 h [15] was 10.3 µM. The Cmax [16] was 0.3 µM, the AUC [17] was 1.2 µM·h and the Ratio Ki [18] was > 50000. For the same compound, the Ratio Ki [19] was > 50000, the pKi [20] was 10.70 and the concentration at 4 h [21] was 23 µM. It also gave an AUC at 4 h [22] of 11.8 µM·h, a pIC50 (Hepatitis C virus [23]) of 8.30 and a clearance [24] of 8.3 mL/min/kg. The half-life [25] was 1.3 h and the bioavailability [26] was 9%.
